Apaf1 inhib: blocks human Apaf-1 apoptosome activity. O14727. reconstituted apoptosome caspase-3 activity, DEVD-Rh110 fluorescence. inhibition, % at 20 µM. 330,000 tested, 0.71% active. AID 489030; active means inhibition of at least 40% at 20 µM
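Material: cell-free apoptosome with Apaf-1, procaspase-3 and caspase-9; Buffer or medium: Hepes pH 7.5 with detergent and BSA; Reagent: cytochrome c trigger plus (Z-DEVD)2-Rh110 caspase-3 substrate; Times: compound with Apaf-1, dATP, procaspase-3 30 min, then 50 min reaction, room temperature; Technique: Rh110 fluorescence intensity.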
EBNA-1 inhibitor: blocks EBNA-1 binding to DNA | EBNA-1 DNA binding, fluorescence polarization | inhibition, % at 14.8 µM | 300,000 tested, 0.34% active | AID 1950; in the data active means inhibition above about 28%
ZTA DNA inh: blocks Epstein-Barr virus ZTA, an EBNA-1 counter-screen; P03206; ZTA-DNA binding, fluorescence polarization; 320,000 tested, 0.15% active; inhibition, % at 11 µM; in the data active means inhibition above about 33%
Target sequence (P03206 whole entry, looked up): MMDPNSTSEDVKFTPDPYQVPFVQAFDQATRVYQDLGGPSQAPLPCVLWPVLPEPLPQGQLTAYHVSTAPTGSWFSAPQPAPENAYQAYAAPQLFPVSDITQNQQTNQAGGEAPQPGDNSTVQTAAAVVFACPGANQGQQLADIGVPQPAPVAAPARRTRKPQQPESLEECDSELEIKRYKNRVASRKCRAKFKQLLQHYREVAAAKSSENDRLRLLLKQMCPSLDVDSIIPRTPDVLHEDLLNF
UBC13 inh: inhibitors of human UBC13 polyubiquitin chain formation; P61088; inhibition, % at 20 µM; TR-FRET; 330,000 tested, 0.47% active; AID 485273; in the data active means inhibition above about 45%, passing the limit was not always enough
Target sequence (P61088 whole entry, looked up): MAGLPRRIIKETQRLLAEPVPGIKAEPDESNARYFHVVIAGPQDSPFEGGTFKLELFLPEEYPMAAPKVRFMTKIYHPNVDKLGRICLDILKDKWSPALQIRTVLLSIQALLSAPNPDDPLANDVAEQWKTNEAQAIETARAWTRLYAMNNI
PfM18AAP inh: blocks P. falciparum M18 aspartyl aminopeptidase. AID 1822. 290,000 tested, 1.2% active. recombinant PfM18AAP, H-Glu-NHMec fluorogenic cleavage. inhibition, % at 7.35 µM;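 active means inhibition above the campaign mean inhibition over all tested compounds plus 3 SD, cut at about 28% in these data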
PfGluPho inh: PfG6PD (Plasmodium falciparum) enzyme inhibition | 350,000 tested, 0.78% active | AID 504690 | PfGluPho enzyme, NADPH resazurin-diaphorase fluorescence | inhibition, % at 20 µM;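 active means inhibition reaching at least a set limit at 20 µM in the primary screen, cut at about 59% in these data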
PfGluPho conf: PfG6PD inhibition, single-dose confirmed | 2,400 tested, 34% active | shares compounds with PfGluPho inh | AID 504753 | recombinant PfGluPho, NADPH-diaphorase-resazurin fluorescence | inhibition, % at 20 µM;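 active means inhibition of at least 50% at 20 µM in any single replicate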
Diaph ctr 10uM: diaphorase inhibition or oxidation at 10 uM NADPH | diaphorase-coupled resazurin reduction, fluorescence, NADPH 10 uM | shares compounds with PfGluPho inh | inhibition, % at 20 µM | 820 tested, 39% active;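 active means average inhibition reaching 50% or more with the compound at 20 µM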;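 further: resorufin red fluorescence formed as diaphorase reduces resazurin using NADPH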
Diaph ctr 30uM: diaphorase inhibition or oxidation at 30 uM NADPH. shares compounds with PfGluPho inh. Diaphorase/resazurin coupled assay, resorufin fluorescence. inhibition, % at 20 µM. 820 tested, 29% active. AID 504863;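 active means inhibition averaging 50% or more, tested at 20 µM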
Of the large screens only hits and unclear results are named; the others gave an inactive call (follow-up assays come after a bar, where shown). Most compounds without a hit are left out; they make up all but 2.9% or so of the library.

Cn1c(O)c(C=NC2CCCCCC2)c(=O)[nH]c1=S	none
O=C1OC(c2ccc([N+](=O)[O-])cc2)=N/C1=C/N1CC2CC(C1)c1cccc(=O)n1C2 (configuration not stated)	none
O=C1C(Cl)=CC(=Nc2ccc(O)cc2)C=C1Cl	PfGluPho inh 115.7 (no result: EBNA-1 inhibitor, PfM18AAP inh) | PfGluPho conf 110.6 | Diaph ctr 10uM 93.3 | Diaph ctr 30uM 81.5
CC(C)[C@H]1C(=O)O[C@H](C(C)C)C(=O)N(C)[C@@H](C(C)C)C(=O)O[C@H](C(C)C)C(=O)N(C)[C@@H](C(C)C)C(=O)O[C@H](C(C)C)C(=O)N1C	none
COc1ccc(CCN)cc1O	none (no result: PfM18AAP inh)
O=c1[nH]c(=S)n(Cc2ccc(F)cc2)c(O)c1C=NCc1cccnc1	none
CCCCC1(CCCC)C(=O)NC(=Nc2cccc(C)c2)NC1=O	none
Cc1ccc(-c2nc(N3CCOCC3)s[n+]2-c2ccccc2)cc1	PfGluPho inh 59.8 (no result: Apaf1 inhib, UBC13 inh) | PfGluPho conf 77.3 | Diaph ctr 10uM inactive | Diaph ctr 30uM inactive
CC(=O)OC1N=C(c2ccc(Cl)cc2)c2cc(Br)ccc2NC1=O (configuration not stated)	PfGluPho inh 77.8 | PfGluPho conf inactive
CN(C)c1nc(-c2ccccc2)[n+](C)s1	none
Cc1cccc(N=C2c3cc([N+](=O)[O-])ccc3-c3c2cc([N+](=O)[O-])cc3[N+](=O)[O-])c1	PfGluPho inh 74.2 (no result: Apaf1 inhib, EBNA-1 inhibitor, ZTA DNA inh, UBC13 inh, PfM18AAP inh) | PfGluPho conf inactive
CC(C)N1CCN(c2ccc(O)cc2)CC1	PfGluPho inh 72.5 (no result: Apaf1 inhib, UBC13 inh) | PfGluPho conf inactive
CCOP(=S)(OCC)Oc1cc(C)oc(=O)c1Cl	PfGluPho inh 62.6 | PfGluPho conf inactive
COc1cccc(-n2c(/C=C/c3ccc(O)c(O)c3)nc3ccccc3c2=O)c1	PfM18AAP inh 57.4, PfGluPho inh 63.7 | PfGluPho conf inactive
O=C(O)c1ccc(NC(=O)N2C[C@H]3C[C@@H](C2)c2cccc(=O)n2C3)cc1	none
COc1cc2c(cc1OC)-c1c(OC)c(OC)cc3c1C(C2)N(C)CC3 (configuration not stated)	Apaf1 inhib 95.1, PfGluPho inh 68.4 | PfGluPho conf inactive
NCCc1cc(O)c(O)cc1O	PfGluPho inh 94.0 (no result: Apaf1 inhib, EBNA-1 inhibitor, ZTA DNA inh, UBC13 inh, PfM18AAP inh) | PfGluPho conf 67.7 | Diaph ctr 10uM 52.6 | Diaph ctr 30uM inactive
O=[As](O)(O)c1ccc(N=Nc2ccc(O)cc2)cc1	none (no result: Apaf1 inhib, EBNA-1 inhibitor, ZTA DNA inh, UBC13 inh)
COc1ccc(N2C(=O)/C(=C/C=C/c3ccccc3[N+](=O)[O-])C(=O)NC2=S)cc1	PfGluPho inh 60.6 (no result: EBNA-1 inhibitor, ZTA DNA inh) | PfGluPho conf inactive

Screening data (PubChem BioAssay)
